Measurements: ChEMBL document CHEMBL2177000, “Pharmacokinetic optimization of class-selective histone deacetylase inhibitors and identification of associated candidate predictive biomarkers of hepatocellular carcinoma tumor response” (J Med Chem, 2012)
One block for each compound: values may come before it. The source made the active and inactive calls. The rule behind the calls is not given here.

Assays:
Mus musculus [1] = assay: AUC in BALB/C mouse at 10 mg/kg, po or 2 mg/kg, iv by LC-MS/MS method; assay type: ADME, organism-based, Plasma; conditions: in vivo
Summary of the method: (§1)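 Female-unspecified BALB/C nude mice (15−20 g, N = 16 per arm); iv bolus 2 mg/kg in 5% DMSO/40% PEG400/55% saline and/or oral gavage 10 mg/kg as 0.445% microcrystalline cellulose microsuspension. Blood sampled at nine (iv) or eight (po) time points into sodium heparin tubes; plasma by LC-MS/MS; noncompartmental analysis.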

Mus musculus [2] = assay: Cmax in BALB/C mouse at 10 mg/kg, po or 2 mg/kg, iv by LC-MS/MS method; assay type: ADME, organism-based; conditions: in vivo; summary of the method: as §1
HGC-27 = assay type: functional, Homo sapiens
BEL-7404 = assay: Antitumor activity against human BEL-7404 cells xenografted in BALB/C mouse assessed as tumor growth inhibition at 100 mg/kg, po administered every other day for 4 weeks; conditions: BEL-7404, po, 672 h, read-out: TGI
SMMC-7721 = assay: Induction of apoptosis in human SMMC-7721 cells assessed as late apoptotic cell level at 5 uM incubated for 48 hrs by FITC/Annexin V staining based flow cytometry (reference value: 6.08%)
Mus musculus [3] = assay: Down-regulation of CFLAR gene expression in human hepatocellular carcinoma patient tumor xenografted in BALB/C mouse at 100 mg/kg, po administered every other day for 4 weeks by […]; assay type: functional, organism-based; parameters: dose 100 mg/kg
Summary of the method: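 Patient-derived HCC xenografts dosed 100 mpk Q2D PO; tumor total RNA (TRIzol, DNase I treated, column-purified) run on a customized 22-gene qRT-PCR array; ΔCt against mean of GAPDH and β-glucuronidase, fold-change relative to day 0 (pre-treatment).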

Mus musculus [4] = assay: Up-regulation of SDC2 gene expression in human hepatocellular carcinoma patient tumor xenografted in BALB/C mouse at 100 mg/kg, po administered every other day for 4 weeks by […]; assay type: functional, organism-based; parameters: dose 100 mg/kg
Summary of the method: (§2)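 Patient HCC tumor fragments (3 × 3 × 3 mm3) implanted subcutaneously in female BALB/c nu/nu mice; at ~200 (150−250) mm3 dosed orally Q2D 100 mpk in 15% Kleptose pH 4.5 tartaric buffer for about four weeks. Tumor RNA (TRIzol, DNase I) run on 22-gene qRT-PCR array, normalized to GAPDH/β-glucuronidase by ΔCt, fold change versus day 0.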

Mus musculus [5] = assay: Up-regulation of TFPI2 gene expression in human hepatocellular carcinoma patient tumor xenografted in BALB/C mouse at 100 mg/kg, po administered every other day for 4 weeks by […]; assay type: functional, organism-based; parameters: dose 100 mg/kg; summary of the method: as §2
SGC-7901 = assay: Induction of cell cycle arrest in human SGC7901 cells assessed as accumulation at G1/G2 phase incubated for 24 hrs by flow cytometry; assay type: functional, cell-based
Summary of the method: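 SGC-7901 cells (1 × 10^5, about 50% confluent) treated 24 h with a concentration series; fixed in chilled 70% ethanol 1 h at 4 °C, stained 1 h at room temperature with propidium iodide (50 μg/mL) plus RNase A and 0.05% Triton X-100; analysed by flow cytometry.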

[6] = Clearance in mouse liver microsomes at 1 uM incubated for 10 mins by LC-MS/MS method; assay type: ADME, Microsome
Summary of the method: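 Liver microsomes (human or mouse, 0.5 mg/mL) in 100 mM potassium phosphate pH 7.4 with 1 μM compound, prewarmed 10 min at 37 °C, started with NADPH (10 mM); stopped at 0, 3, 6, 9, 15, 30 min with ice-cold methanol containing tolbutamide internal standard; LC-MS/MS. Hepatic clearance (mL/min/kg) calculated from intrinsic clearance.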

AUC (Mus musculus [1]): 6316 ng·h/mL | Cmax (Mus musculus [2]): 893 ng/mL | GI90 (HGC-27): 1000 nM
Structure (SMILES): CN1C[C@H](C(=O)Nc2ccc(Cl)cc2)[C@@H](c2ccc(/C=C/C(=O)Nc3ccccc3N)cc2)C1 [listing 1 of 2 here]
inhibition in vivo at 100 mg/kg (BEL-7404): > 60% | Activity (SMMC-7721): 36.17%

Structure (SMILES): CN1C[C@H](C(=O)Nc2ccc(Cl)cc2)[C@@H](c2ccc(/C=C/C(=O)Nc3ccccc3N)cc2)C1 [listing 2 of 2 here]
Activity (Mus musculus [3]): Active | Activity (Mus musculus [4]): Active | Activity (Mus musculus [5]): inactive | Activity (SGC-7901): Dose-dependent effect

CLhep predicted at 1 µM [6]: 36 mL/min/kg
Structure (SMILES): CN1C[C@H](C(=O)Nc2ccc(Cl)cc2)[C@@H](c2ccc(/C=C/C(=O)Nc3ccccc3N)cc2F)C1 (racemic)
